Reference: ChEMBL document CHEMBL3227917, “Structure-activity relationships of dimeric Catharanthus alkaloids. 2. Experimental antitumor activities of N-substituted deacetylvinblastine amide (vindesine) sulfates” (J Med Chem, 1979)

Columns and labels:
[1] = Antitumor activity against mouse Gardner lymphosarcoma allografted in C3H mouse assessed as tumor growth inhibition at 0.05 mg/kg, ip administered daily for 8 to 10 days; type: functional; settings: route intraperitoneal, read-out: TGI
Method in brief: (§1)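 Gardner lymphosarcoma in C3H mice; sulfate salts unless noted, given ip daily for 8–10 days, treatment starting 8 days after tumor implantation. Tumor growth inhibition scored as –, 0–25%; +, 26–50%; ++, 51–75%; +++, 76–100%; T, lethal to ≥5 of 10 animals per group. Average of one or more tests.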

[2] = Antitumor activity against mouse Gardner lymphosarcoma allografted in C3H mouse assessed as tumor growth inhibition at 0.10 mg/kg, ip administered daily for 8 to 10 days; type: functional; settings: route intraperitoneal, read-out: TGI; method in brief: as §1
[3] = Antitumor activity against mouse Gardner lymphosarcoma allografted in C3H mouse assessed as tumor growth inhibition at 0.20 mg/kg, ip administered daily for 8 to 10 days; type: functional; settings: route intraperitoneal, read-out: TGI; method in brief: as §1
[4] = Antitumor activity against mouse Gardner lymphosarcoma allografted in C3H mouse assessed as tumor growth inhibition at 0.40 mg/kg, ip administered daily for 8 to 10 days; type: functional; settings: route intraperitoneal, read-out: TGI; method in brief: as §1
B16 [5] = test: Antitumor activity against mouse B16 cells allografted in C57BL/6 mouse assessed as prolongation of host survival at 0.60 mg/kg, ip administered on days 1,5 and 9; type: functional; settings: route intraperitoneal
Method in brief: (§2)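 B16 melanoma cells (10⁶ inoculum) implanted ip in C57BL/6 mice; groups of 10. Sulfate salts unless noted, given ip on days 1, 5 and 9. Single test. Survival prolongation is expressed as percent versus controls, with survivors counted on day 60. Toxic means deaths of ≥5 of 10 animals before the first control death.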

B16 [6] = test: Antitumor activity against mouse B16 cells allografted in C57BL/6 mouse assessed as prolongation of host survival at 0.90 mg/kg, ip administered on days 1,5 and 9; type: functional; settings: route intraperitoneal; method in brief: as §2
B16 [7] = test: Antitumor activity against mouse B16 cells allografted in C57BL/6 mouse assessed as prolongation of host survival at 1.20 mg/kg, ip administered on days 1,5 and 9; type: functional; settings: route intraperitoneal; method in brief: as §2
CHO [8] = test: Mitotic arrest in CHO cells assessed as increase in cell accumulation at 0.2 ug/ml; type: functional, Cricetulus griseus
Method in brief: (§3)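 Chinese hamster ovary cells in tissue culture, scored for mitotic arrest as increase in cells in mitotic arrest over control: +++, 40–50%; ++, 15–40%; +, 10–15%; ±, 7–10%; –, 3–7%. Cytotoxicity noted separately.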

CHO [9] = test: Mitotic arrest in CHO cells assessed as increase in cell accumulation at 0.02 ug/ml; type: functional, Cricetulus griseus; method in brief: as §3
Mus musculus [10] = test: Toxicity in C3H mouse allografted with mouse Gardner lymphosarcoma assessed as lethality at 0.40 mg/kg, ip administered daily for 8 to 10 days; type: organism-based; set-up: dose 0.4 mg/kg, route intraperitoneal; settings: in vivo, 0.4 mg/kg
Method in brief: (§4)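 Tumor-bearing mice given sulfate salts ip daily for 8–10 days; values are the average of one or more tests. Toxic means lethal to ≥5 of 10 animals per group.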

[11] = Antitumor activity against mouse Ridgway osteogenic sarcoma allografted in AKR mouse assessed as tumor growth inhibition at 0.20 mg/kg, ip administered daily for 8 to 10 days compound treatment commenced 8 days after tumor implantation; type: functional; settings: route intraperitoneal, read-out: TGI
Mus musculus [12] = test: Toxicity in AKR mouse allografted with mouse Ridgway osteogenic sarcoma assessed as lethality at 0.40 mg/kg, ip administered daily for 8 to 10 days compound treatment commenced 8 days after tumor implantation; type: organism-based; set-up: dose 0.4 mg/kg, route intraperitoneal; settings: in vivo, 0.4 mg/kg; method in brief: as §4
[13] = Antitumor activity against mouse Ridgway osteogenic sarcoma allografted in AKR mouse assessed as tumor growth inhibition at 0.40 mg/kg, ip administered daily for 8 to 10 days compound treatment commenced 8 days after tumor implantation; type: functional; settings: route intraperitoneal, read-out: TGI
CHO [14] = test: Mitotic arrest in CHO cells assessed as increase in cell accumulation at 0.002 ug/ml; type: functional, Cricetulus griseus; method in brief: as §3

Compound | inhibition in vivo at 0.05 mg/kg [1] | inhibition in vivo at 0.1 mg/kg [2] | inhibition in vivo at 0.2 mg/kg [3] | inhibition in vivo at 0.4 mg/kg [4] | Activity (Mus musculus [10]) | inhibition in vivo at 0.2 mg/kg [11] | further results
CC[C@]1(O)C[C@H]2CN(CCc3c([nH]c4ccccc34)[C@@](C(=O)OC)(c3cc4c(cc3OC)N(C)[C@H]3[C@@](O)(C(=O)NCCC#N)[C@H](O)[C@]5(CC)C=CCN6CC[C@]43[C@@H]65)C2)C1 | 0% | 0% | 76% | 76% |  |  | 
CC[C@]1(O)C[C@H]2CN(CCc3c([nH]c4ccccc34)[C@@](C(=O)OC)(c3cc4c(cc3OC)N(C)[C@H]3[C@@](O)(C(=O)NCCc5ccc(O)cc5)[C@H](O)[C@]5(CC)C=CCN6CC[C@]43[C@@H]65)C2)C1 |  | 0% | 0% | 26% |  |  | survival at 0.6 mg/kg (B16 [5]): 125%; survival at 0.9 mg/kg (B16 [6]): 152%; survival at 1.2 mg/kg (B16 [7]): 190%
CC[C@]1(O)C[C@H]2CN(CCc3c([nH]c4ccccc34)[C@@](C(=O)OC)(c3cc4c(cc3OC)N(C)[C@H]3[C@@](O)(C(=O)NCCC(=N)OC)[C@H](O)[C@]5(CC)C=CCN6CC[C@]43[C@@H]65)C2)C1 | 0% | 0% | 0% | 0% |  |  | 
COc1cc2c(c(OC)c1OC)-c1ccc(OC)c(=O)cc1[C@@H](NC(C)=O)CC2 [COLCHICINE] |  |  |  |  |  |  | Activity (CHO [8]): 15%; Activity (CHO [9]): 3%
C=CCNC(=O)[C@@]1(O)[C@H](O)[C@]2(CC)C=CCN3CC[C@@]4(c5cc([C@@]6(C(=O)OC)C[C@@H]7CN(CCc8c6[nH]c6ccccc86)C[C@](O)(CC)C7)c(OC)cc5N(C)[C@@H]14)[C@@H]32.O=S(=O)(O)O |  | 0% | 76% |  | Toxic |  | 
CC[C@]1(O)C[C@H]2CN(CCc3c([nH]c4ccccc34)[C@@](C(=O)OC)(c3cc4c(cc3OC)N(C)[C@H]3[C@@](O)(C(=O)NCC(OC)OC)[C@H](O)[C@]5(CC)C=CCN6CC[C@]43[C@@H]65)C2)C1.O=S(=O)(O)O | 0% | 76% | 76% |  | Toxic |  | 
CC[C@]1(O)C[C@H]2CN(CCc3c([nH]c4ccccc34)[C@@](C(=O)OC)(c3cc4c(cc3OC)N(C)[C@H]3[C@@](O)(C(=O)N5CCCC5)[C@H](O)[C@]5(CC)C=CCN6CC[C@]43[C@@H]65)C2)C1.O=S(=O)(O)O |  |  | 0% |  | Toxic | 51% | Activity (Mus musculus [12]): Toxic
CCCCCCCCCCCCCCCCCC(=O)OCCNC(=O)[C@@]1(O)[C@H](O)[C@]2(CC)C=CCN3CC[C@@]4(c5cc([C@@]6(C(=O)OC)C[C@@H]7CN(CCc8c6[nH]c6ccccc86)C[C@](O)(CC)C7)c(OC)cc5N(C)[C@@H]14)[C@@H]32 | 0% | 0% | 51% | 76% |  |  | 
CC[C@]1(O)C[C@H]2CN(CCc3c([nH]c4ccccc34)[C@@](C(=O)OC)(c3cc4c(cc3OC)N(C)[C@H]3[C@@](O)(C(=O)NCC(O)CO)[C@H](O)[C@]5(CC)C=CCN6CC[C@]43[C@@H]65)C2)C1 (stereo partly drawn) |  |  | 26% | 51% |  | 26% | inhibition in vivo at 0.4 mg/kg [13]: 76%
CC[C@]1(O)C[C@H]2CN(CCc3c([nH]c4ccccc34)[C@@](C(=O)OC)(c3cc4c(cc3OC)N(C)[C@H]3[C@@](O)(C(=O)NCCSSCCNC(C)=O)[C@H](O)[C@]5(CC)C=CCN6CC[C@]43[C@@H]65)C2)C1 |  | 0% | 0% | 51% |  |  | survival at 0.6 mg/kg (B16 [5]): 93%; survival at 0.9 mg/kg (B16 [6]): 118%; survival at 1.2 mg/kg (B16 [7]): 127%
CC[C@]1(O)C[C@H]2CN(CCc3c([nH]c4ccccc34)[C@@](C(=O)OC)(c3cc4c(cc3OC)N(C)[C@H]3[C@@](O)(C(=O)NCCOC(C)=O)[C@H](O)[C@]5(CC)C=CCN6CC[C@]43[C@@H]65)C2)C1.O=S(=O)(O)O | 26% | 51% | 76% |  | Toxic | 76% | Activity (Mus musculus [12]): Toxic
CC[C@]1(O)C[C@H]2CN(CCc3c([nH]c4ccccc34)[C@@](C(=O)OC)(c3cc4c(cc3OC)N(C)[C@H]3[C@@](O)(C(=O)NCC=O)[C@H](O)[C@]5(CC)C=CCN6CC[C@]43[C@@H]65)C2)C1 | 0% | 26% | 76% | 76% |  |  | 
C#CCNC(=O)[C@@]1(O)[C@H](O)[C@]2(CC)C=CCN3CC[C@@]4(c5cc([C@@]6(C(=O)OC)C[C@@H]7CN(CCc8c6[nH]c6ccccc86)C[C@](O)(CC)C7)c(OC)cc5N(C)[C@@H]14)[C@@H]32.O=S(=O)(O)O |  | 51% | 76% |  | Toxic |  | 
CCCCCCNC(=O)[C@@]1(O)[C@H](O)[C@]2(CC)C=CCN3CC[C@@]4(c5cc([C@@]6(C(=O)OC)C[C@@H]7CN(CCc8c6[nH]c6ccccc86)C[C@](O)(CC)C7)c(OC)cc5N(C)[C@@H]14)[C@@H]32 |  |  | 26% | 0% |  | 0% | inhibition in vivo at 0.4 mg/kg [13]: 0%
CC[C@]1(O)C[C@H]2CN(CCc3c([nH]c4ccccc34)[C@@](C(=O)OC)(c3cc4c(cc3OC)N(C)[C@H]3[C@@](O)(C(=O)OC)[C@H](O)[C@]5(CC)C=CCN6CC[C@]43[C@@H]65)C2)C1 |  |  |  |  |  |  | Activity (CHO [9]): 40%; Activity (CHO [14]): 3%
CC[C@]1(O)C[C@H]2CN(CCc3c([nH]c4ccccc34)[C@@](C(=O)OC)(c3cc4c(cc3OC)N(C)[C@H]3[C@@](O)(C(=O)NCCSC(c5ccccc5)(c5ccccc5)c5ccccc5)[C@H](O)[C@]5(CC)C=CCN6CC[C@]43[C@@H]65)C2)C1 |  | 0% | 0% | 0% |  |  | survival at 0.6 mg/kg (B16 [5]): 0%; survival at 0.9 mg/kg (B16 [6]): 1%; survival at 1.2 mg/kg (B16 [7]): 4%
CC[C@]1(O)C[C@H]2CN(CCc3c([nH]c4ccccc34)[C@@](C(=O)OC)(c3cc4c(cc3OC)N(C)[C@H]3[C@@](O)(C(=O)NCCc5ccc(O)c(O)c5)[C@H](O)[C@]5(CC)C=CCN6CC[C@]43[C@@H]65)C2)C1 |  | 0% | 0% | 26% |  |  | survival at 0.6 mg/kg (B16 [5]): 28%; survival at 0.9 mg/kg (B16 [6]): 128%; survival at 1.2 mg/kg (B16 [7]): 154%
CC[C@]1(O)C[C@H]2CN(CCc3c([nH]c4ccccc34)[C@@](C(=O)OC)(c3cc4c(cc3OC)N(C)[C@H]3[C@@](O)(C(=O)NCCSC(c5ccc(OC)cc5)(c5ccc(OC)cc5)c5ccc(OC)cc5)[C@H](O)[C@]5(CC)C=CCN6CC[C@]43[C@@H]65)C2)C1 |  | 0% | 0% | 0% |  |  | survival at 0.6 mg/kg (B16 [5]): 16%; survival at 0.9 mg/kg (B16 [6]): 28%; survival at 1.2 mg/kg (B16 [7]): 35%
CC[C@]1(O)C[C@H]2CN(CCc3c([nH]c4ccccc34)[C@@](C(=O)OC)(c3cc4c(cc3OC)N(C)[C@H]3[C@@](O)(C(=O)NC5CCCCC5)[C@H](O)[C@]5(CC)C=CCN6CC[C@]43[C@@H]65)C2)C1 |  |  | 0% | 26% |  | 26% | inhibition in vivo at 0.4 mg/kg [13]: 51%
CCCC(=O)OCCNC(=O)[C@@]1(O)[C@H](O)[C@]2(CC)C=CCN3CC[C@@]4(c5cc([C@@]6(C(=O)OC)C[C@@H]7CN(CCc8c6[nH]c6ccccc86)C[C@](O)(CC)C7)c(OC)cc5N(C)[C@@H]14)[C@@H]32.O=S(=O)(O)O | 0% | 51% | 76% |  | Toxic | 76% | Activity (Mus musculus [12]): Toxic
